Cneo AK release: causes C. neoformans cell lysis | adenylate kinase release luminescence, 4 h; normalised: neutral wells 0, clomiphene wells 100 | lysis activity, % at 15 µM | 0.2% of 360,000 active | AID 651654;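 active = mean lysis activity across replicates of at least 80%, whatever share of replicates individually reach that level; inactive = mean lysis activity below 80%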
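Assay system: Cryptococcus neoformans yeast cells / Dosing: single-point compound dose / Timing: 4 h at 37 °C static, read 1 h later / Measured by: luminescence of released adenylate kinase using an AK detection reagent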
F508del corr: CFTR F508del correction in bronchial cells. activity (quench increase), % at 7.58 µM. CFBE cells, YFP halide quenching; stimulated with forskolin plus potentiator P3; % fluorescence drop versus neutral controls. 0.36% of 350,000 active;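 active = mean added fluorescence quench of at least 8% versus neutral control, with both replicates also reaching 8%; inconclusive = only one of the mean or replicate conditions met; inactive = mean below 8% and not both replicates reaching 8%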;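 also: cells transiently co-express mutant CFTR-F508del with the halide-sensitive YFP; corrector assay measuring rescue of mutant channel to the surface after 24 h compound exposure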
ERp5 inh: blocks human ERp5 reductase activity on insulin; Q15084; ERp5 insulin aggregation, absorbance 650 nm, 90 min; inhibition, % at 9.99 µM; 0.05% of 350,000 active; AID 651711;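 active = mean replicate inhibition above about 25%, with every replicate also reaching it, limit read from the data, passing the limit was not always enough; inconclusive = only one of those two criteria met; inactive = neither criterion met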
Target sequence (Q15084 whole entry, looked up): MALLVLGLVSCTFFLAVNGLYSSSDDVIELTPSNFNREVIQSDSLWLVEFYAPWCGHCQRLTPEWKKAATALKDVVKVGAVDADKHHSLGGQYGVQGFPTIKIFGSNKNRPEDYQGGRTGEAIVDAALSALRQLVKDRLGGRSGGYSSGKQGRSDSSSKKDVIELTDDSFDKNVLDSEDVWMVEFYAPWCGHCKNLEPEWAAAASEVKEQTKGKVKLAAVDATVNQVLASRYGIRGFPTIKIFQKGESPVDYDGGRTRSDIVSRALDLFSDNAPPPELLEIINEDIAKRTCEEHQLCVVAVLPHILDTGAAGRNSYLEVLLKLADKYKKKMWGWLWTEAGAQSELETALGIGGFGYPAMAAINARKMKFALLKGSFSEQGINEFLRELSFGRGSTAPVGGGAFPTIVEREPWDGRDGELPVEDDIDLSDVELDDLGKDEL
DENV2 CPE rescue: inhibitors of DENV2 cytopathic effect | DENV2-infected cells, cytopathic effect rescue, plate reader | CPE inhibition, % at 9.99 µM | 1.7% of 350,000 active; in the data active = CPE inhibition above about 20%, passing the limit was not always enough; inconclusive = no clear call, values can overlap the other calls; tested in BHK-21 cells;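 also: 0% = median of neutral control wells and 100% = median of positive control wells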
C2C12 statin: suppressors of simvastatin-induced myotoxicity in C2C12 myotubes; 0.78% of 330,000 active; rescue of ATP level, % at 7.49 µM; ATP luminescence, 48 h; scaled: DMSO 0, geranylgeraniol control 100; AID 602340;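 active = mean ATP rescue above about 67%, or every replicate alone reaching that limit, limit read from the data, passing the limit was not always enough; inconclusive = no clear call, values can overlap the other calls; inactive = mean under the limit and some replicate under it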;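 also: myotubes were challenged with 10 µM simvastatin during compound exposure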
PDI inh: PDI (human) enzyme inhibition. P07237. PDI insulin aggregation turbidity, A650, 90 min. inhibition, % at 10 µM. 0.052% of 350,000 active;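 active = mean inhibition across replicates of 30% or more, whatever share of single replicates reach that level; inconclusive = mean inhibition below 30% while every single replicate reaches 30%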
Active calls of the source: *; ? = inconclusive; · = not tested or not shown. Sampled rows, rich in hits. Any-hit rate of the full collection: about 2.3%.

SMILES | Cneo AK release | F508del corr | ERp5 inh | DENV2 CPE rescue | C2C12 statin | PDI inh
COCCNC(=O)C1CCCN(C(=O)c2cc(C)nn2C(C)(C)C)CC1 (stereo not given) | -1 | -1 | 9 | 21* | -4 | -7
Cc1ccc(CNc2nc(N)c([N+](=O)[O-])c(Nc3ccc(F)cc3)n2)cc1 | 0 | · | · | · | 123* | -3
CC(=O)N(C)C[C@H]1Oc2ncc(C#Cc3ccccn3)cc2C(=O)N([C@@H](C)CO)C[C@@H]1C | 2 | -1 | 5 | -4 | 16 | ·
CCOC(=O)C1=C(C)N=C2SC(C)C(=O)N2C1c1ccc(C(=O)OC)cc1 (stereo not given) | 0 | · | · | · | 91* | 1
N#Cc1nc(NCC(F)F)nc(Nc2cc(F)cc(F)c2)n1 | -7 | 8.0* | · | · | ? | 6
CCCNC(=O)Nc1ccc2c(c1)C(=O)N(C)[C@@H]1CC[C@@H](CC(=O)NCc3ccccc3)O[C@@H]1CO2 | -4 | 2 | 2 | 56* | -19 | ·
N#C[C@@H]1[C@@H](c2ccccc2-c2ccc(F)cc2)[C@H](CO)N1c1ncc(-c2ccccc2)s1 | · | 4 | -3 | 76* | · | ·
CC(C)CC#Cc1ccc([C@H]2[C@@H](CO)N3C(=O)CN(C(=O)Nc4cc(F)ccc4F)C[C@@H]23)cc1 | · | 1 | 1 | 1 | · | ·
C[C@@H]1CN([C@H](C)CO)C(=O)c2cccc(NC(=O)C3CC3)c2O[C@H]1CN(C)Cc1ccc(C(=O)O)cc1 | 97* | 2 | 2 | · | 0 | ·
O=C(COc1ncnc2cc(Cl)ccc12)c1ccc2c(c1)OCCO2 | -1 | -1 | 5 | 5 | -1 | 0
COCCNC(=O)C1(C)CCN(C(=O)c2ccc3sccc3c2)C1 (stereo not given) | 0 | 6 | 3 | 54* | -1 | -1
CCC(C)OC1OC(CO)C(O)C(O)C1NC(C)=O (stereo not given) | · | · | 0 | · | · | -6
CN1C(=O)c2cc(NC(=O)c3ccc(F)cc3)ccc2OC[C@@H]2O[C@H](CC(=O)NCC3CC3)CC[C@H]21 | 3 | 0 | -3 | 5 | 9 | ·
CC(/C=N/N1CCN(c2ccccn2)CC1)=C\c1ccccc1 | -2 | · | 8 | 23* | · | -3
NC(=O)C1CCN(C(=O)c2cnn(-c3ccccc3)c2NC(=O)c2ccco2)CC1 | -2 | · | · | · | 98* | -7
C[C@@H]1CCCCO[C@H](CN(C)Cc2ccc(C(F)(F)F)cc2)[C@H](C)CN([C@@H](C)CO)C(=O)c2cc(NC(=O)c3ccccc3)ccc2O1 | 2 | 5 | 4 | 140* | · | ·
COC(=O)c1ccc(S(=O)(=O)N2CCc3ccccc32)cc1 | -4 | 12* | 0 | -6 | 29 | -12
O=C(C[C@@H]1C=C[C@H](NC(=O)Cc2cccnc2)[C@H](CO)O1)Nc1ccc(-c2ccccc2)cc1 | · | 0 | -1 | -2 | · | ·
CCCCCCCCCCCCOC1OC(CO)C(O)C(O)C1NC(C)=O (stereo not given) | -5 | -3 | 4 | 23* | · | 3
CCCN1CCC(=O)N([C@H](CSc2ccccc2)Cc2ccccc2)CC1 | -4 | -2 | 2 | 49* | -15 | 4
COc1cccc(C(=O)Nc2ccc3c(c2)C(=O)N(C)C[C@H](OC)[C@H](C)CN(C(=O)C2CCCC2)[C@@H](C)CO3)c1 | -1 | -1 | -1 | 38* | -3 | ·
O=S(=O)(NCCOCC(F)(F)C(F)F)c1ccc2oc3ccccc3c2c1 | 3 | · | · | · | · | -4
COc1ccc2c3c(n(C)c2c1)[C@H](CO)N(C)CC31CN(CC2CC2)C1 | · | 0 | 7 | 9 | · | ·
O=C(C1CCCC1)N1[C@H](CO)[C@@H]2c3ccccc3NC[C@@H]21 | · | 1 | 1 | -7 | · | ·
Cc1c(OCC(=O)NCCN2CCOCC2)ccc2c3c(c(=O)oc12)CCC3 | 0 | 11* | 0 | -1 | -2 | 8
SMILES | Cneo AK release | F508del corr | ERp5 inh | DENV2 CPE rescue | C2C12 statin | PDI inh
O=c1[nH]c(/C=C/c2ccccc2F)nc2ccccc12 | -9 | 9.8* | 3 | -4 | -126 | 0
COCC(=O)Nc1ccc2c(c1)C(=O)N(C)C[C@@H](OC)[C@H](C)CN(Cc1cncnc1)[C@H](C)CO2 | -4 | 1 | -4 | -7 | 0 | ·
Cc1noc(C)c1S(=O)(=O)Nc1ccc2c(c1)C(=O)N([C@@H](C)CO)C[C@@H](C)[C@@H](CN(C)Cc1ccc(Oc3ccccc3)cc1)O2 | 3 | 1 | 0 | -5 | 26 | ·
O=C(CSCC(=O)NN=Cc1ccccc1O)NN=Cc1ccccc1O | · | -1 | 4 | -5 | 9 | -1
O=C(C[C@@H]1CC[C@@H]2[C@H](COC[C@H](O)CN2S(=O)(=O)c2ccc(Oc3ccccc3)cc2)O1)Nc1ccccc1 | 2 | -5 | 1 | ? | -4 | ·
C=CCOC(=O)C1=C[C@@H](C2CCCCC2)C[C@@H](OCc2ccc(CO)cc2)O1 | 1 | 3 | -1 | 48* | -12 | -1
Cc1ccc(CN2CCC(C(=O)NCCC(C)C)CC2)o1 | -1 | · | · | · | 109* | -6
C[C@@H]1CN([C@H](C)CO)S(=O)(=O)c2ccc(-c3cncnc3)cc2O[C@@H]1CN(C)Cc1cccnc1 | -3 | 0 | -4 | 1 | -26 | ·
COc1ccc(C2C(C(C)=O)=C(O)C(=O)N2c2ccc(Br)cn2)cc1 (stereo not given) | 7 | · | · | · | 136* | -8
CCCCNc1c(-c2ccc(Sc3ccc(OC)cc3)cc2)nc2cc(C)ccn12 | 12 | 2 | 3 | 82* | 0 | 0
N#Cc1ccc(-c2ccc3c(c2)[C@@H]2[C@@H](CCN2S(=O)(=O)c2ccccc2F)[C@H](CO)N3)cc1 | 14 | 2 | · | 6 | -47 | ·
COc1cccc(S(=O)(=O)N[C@H]2C=C[C@H](CC(=O)NCc3ccccc3)O[C@H]2CO)c1 | · | 1 | 10 | -5 | · | ·
COc1ccc(/C=N/NC(=O)c2cc3c(OC)ccc(OC)c3[nH]2)cc1O | · | 0 | 3 | 0 | · | 5
CC1(C)C[C@H]2C3=CCC4[C@@]5(C)CC[C@H](O)[C@](C)(CO)C5CC[C@@]4(C)[C@]3(C)C[C@H]3O[C@@H]1[C@H](O)[C@]32CO (stereo not given in full) | -1 | -5 | -1 | 41* | -15 | 1
